≈ marks a conversion by molar mass, not a printed value.
Key:
Format in all cases: functional
Staphylococcus aureus [1] = assay: Antibacterial activity against quinolone-resistant Staphylococcus aureus CCARM 3505 assessed as bacterial growth inhibition measured during 24 hrs incubation at 37 degC by two-fold serial dilution technique; settings: CCARM 3505, 24 h
Summary of the method: (§1)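 Clinical isolates grown to mid-log phase in Mueller-Hinton broth, diluted 1000-fold, inoculated at 10⁵ CFU/mL in MHB in 96-well microtiter plates. Two-fold serial dilutions gave final concentrations of […]. Oxacillin and norfloxacin were the positive controls. Growth was read as absorbance at 650 nm. MIC is the lowest concentration giving complete growth inhibition.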

Staphylococcus aureus [2] = assay: Antibacterial activity against methicillin-resistant Staphylococcus aureus CCARM 3167 assessed as bacterial growth inhibition measured during 24 hrs incubation at 37 degC by two-fold serial dilution technique; settings: CCARM 3167, 24 h; summary of the method: as §1
Staphylococcus aureus [3] = assay: Antibacterial activity against quinolone-resistant Staphylococcus aureus CCARM 3519 assessed as bacterial growth inhibition measured during 24 hrs incubation at 37 degC by two-fold serial dilution technique; settings: CCARM 3519, 24 h; summary of the method: as §1
Staphylococcus aureus [4] = assay: Antibacterial activity against methicillin-resistant Staphylococcus aureus CCARM 3506 assessed as bacterial growth inhibition measured during 24 hrs incubation at 37 degC by two-fold serial dilution technique; settings: CCARM 3506, 24 h; summary of the method: as §1

Compound	MIC (Staphylococcus aureus [1]) [µg/mL]	MIC (Staphylococcus aureus [2]) [µg/mL]	MIC (Staphylococcus aureus [3]) [µg/mL]	MIC (Staphylococcus aureus [4]) [µg/mL]
CCC(C)[C@@H](C(=O)O)N1C(=O)/C(=C/c2c(C)nn(-c3ccccc3)c2Cl)SC1=S (some centres not stated)	16 (≈ 35.6 µM)	16 (≈ 35.6 µM)	32 (≈ 71.1 µM)	32 (≈ 71.1 µM)
Cc1nn(-c2ccccc2)c(Cl)c1/C=C1\SC(=S)N([C@@H](CC(C)C)C(=O)O)C1=O	32 (≈ 71.1 µM)	16 (≈ 35.6 µM)	32 (≈ 71.1 µM)	32 (≈ 71.1 µM)
CCC(C)[C@@H](C(=O)O)N1C(=O)/C(=C/c2c(C)nn(-c3ccccc3)c2Oc2ccccc2Cl)SC1=S (some centres not stated)	4 (≈ 7.38 µM)	2 (≈ 3.69 µM)	4 (≈ 7.38 µM)	4 (≈ 7.38 µM)
CCC(C)[C@@H](C(=O)O)N1C(=O)/C(=C/c2c(C)nn(-c3ccccc3)c2Oc2cccc(Cl)c2)SC1=S (some centres not stated)	8 (≈ 14.8 µM)	4 (≈ 7.38 µM)	8 (≈ 14.8 µM)	8 (≈ 14.8 µM)
CCC(C)[C@@H](C(=O)O)N1C(=O)/C(=C/c2c(C)nn(-c3ccccc3)c2Oc2ccc(Cl)cc2)SC1=S (some centres not stated)	4 (≈ 7.38 µM)	2 (≈ 3.69 µM)	4 (≈ 7.38 µM)	4 (≈ 7.38 µM)
CCC(C)[C@@H](C(=O)O)N1C(=O)/C(=C/c2c(C)nn(-c3ccccc3)c2Oc2ccc(F)cc2)SC1=S (some centres not stated)	8 (≈ 15.2 µM)	2 (≈ 3.8 µM)	8 (≈ 15.2 µM)	4 (≈ 7.61 µM)
CCC(C)[C@@H](C(=O)O)N1C(=O)/C(=C/c2c(C)nn(-c3ccccc3)c2Oc2ccc(Br)cc2)SC1=S (some centres not stated)	2 (≈ 3.41 µM)	2 (≈ 3.41 µM)	2 (≈ 3.41 µM)	2 (≈ 3.41 µM)
CCC(C)[C@@H](C(=O)O)N1C(=O)/C(=C/c2c(C)nn(-c3ccccc3)c2Oc2ccc3ccccc3c2)SC1=S (some centres not stated)	2 (≈ 3.59 µM)	2 (≈ 3.59 µM)	2 (≈ 3.59 µM)	2 (≈ 3.59 µM)
CCC(C)[C@@H](C(=O)O)N1C(=O)/C(=C/c2c(C)nn(-c3ccccc3)c2Oc2ccccc2)SC1=S (some centres not stated)	8 (≈ 15.8 µM)	4 (≈ 7.88 µM)	4 (≈ 7.88 µM)	4 (≈ 7.88 µM)
CCC(C)[C@@H](C(=O)O)N1C(=O)/C(=C/c2c(C)nn(-c3ccccc3)c2Oc2ccccc2C)SC1=S (some centres not stated)	4 (≈ 7.67 µM)	2 (≈ 3.83 µM)	4 (≈ 7.67 µM)	4 (≈ 7.67 µM)
CCC(C)[C@@H](C(=O)O)N1C(=O)/C(=C/c2c(C)nn(-c3ccccc3)c2Oc2cccc(C)c2)SC1=S (some centres not stated)	4 (≈ 7.67 µM)	2 (≈ 3.83 µM)	2 (≈ 3.83 µM)	4 (≈ 7.67 µM)
CCC(C)[C@@H](C(=O)O)N1C(=O)/C(=C/c2c(C)nn(-c3ccccc3)c2Oc2ccc(C)cc2)SC1=S (some centres not stated)	4 (≈ 7.67 µM)	2 (≈ 3.83 µM)	4 (≈ 7.67 µM)	4 (≈ 7.67 µM)
CCC(C)[C@@H](C(=O)O)N1C(=O)/C(=C/c2c(C)nn(-c3ccccc3)c2Oc2ccc(C)cc2C)SC1=S (some centres not stated)	2 (≈ 3.73 µM)	2 (≈ 3.73 µM)	2 (≈ 3.73 µM)	2 (≈ 3.73 µM)
CCC(C)[C@@H](C(=O)O)N1C(=O)/C(=C/c2c(C)nn(-c3ccccc3)c2Oc2cccc(C(F)(F)F)c2)SC1=S (some centres not stated)	8 (≈ 13.9 µM)	4 (≈ 6.95 µM)	8 (≈ 13.9 µM)	8 (≈ 13.9 µM)
CCC(C)[C@@H](C(=O)O)N1C(=O)/C(=C/c2c(C)nn(-c3ccccc3)c2Oc2ccc(OC)cc2)SC1=S (some centres not stated)	4 (≈ 7.44 µM)	4 (≈ 7.44 µM)	4 (≈ 7.44 µM)	4 (≈ 7.44 µM)
CCC(C)[C@@H](C(=O)O)N1C(=O)/C(=C/c2c(C)nn(-c3ccccc3)c2Oc2ccccc2OC)SC1=S (some centres not stated)	16 (≈ 29.8 µM)	16 (≈ 29.8 µM)	16 (≈ 29.8 µM)	16 (≈ 29.8 µM)
Cc1nn(-c2ccccc2)c(Oc2ccc(Cl)cc2Cl)c1/C=C1\SC(=S)N([C@@H](CC(C)C)C(=O)O)C1=O	4 (≈ 6.94 µM)	4 (≈ 6.94 µM)	4 (≈ 6.94 µM)	4 (≈ 6.94 µM)
Cc1ccc(Oc2c(/C=C3\SC(=S)N([C@@H](CC(C)C)C(=O)O)C3=O)c(C)nn2-c2ccccc2)c(C)c1	4 (≈ 7.47 µM)	4 (≈ 7.47 µM)	4 (≈ 7.47 µM)	4 (≈ 7.47 µM)
Cc1nn(-c2ccccc2)c(Cl)c1/C=C1\SC(=S)N(CC(=O)O)C1=O	> 64	> 64	> 64	> 64
Cc1nn(-c2ccccc2)c(Cl)c1/C=C1\SC(=S)N([C@H](C(=O)O)C(C)C)C1=O	32 (≈ 73.4 µM)	16 (≈ 36.7 µM)	32 (≈ 73.4 µM)	32 (≈ 73.4 µM)
Cc1nn(-c2ccccc2)c(Oc2cccc(C(F)(F)F)c2)c1/C=C1\SC(=S)N(CC(=O)O)C1=O	32 (≈ 61.6 µM)	16 (≈ 30.8 µM)	32 (≈ 61.6 µM)	32 (≈ 61.6 µM)
COc1ccc(Oc2c(/C=C3\SC(=S)N(CC(=O)O)C3=O)c(C)nn2-c2ccccc2)cc1	> 64	> 64	> 64	> 64
COc1ccccc1Oc1c(/C=C2\SC(=S)N(CC(=O)O)C2=O)c(C)nn1-c1ccccc1	> 64	> 64	> 64	> 64
Cc1nn(-c2ccccc2)c(Oc2c(Cl)cccc2Cl)c1/C=C1\SC(=S)N([C@H](C(=O)O)C(C)C)C1=O	8 (≈ 14.2 µM)	8 (≈ 14.2 µM)	16 (≈ 28.4 µM)	16 (≈ 28.4 µM)

Compound	MIC (Staphylococcus aureus [1]) [µg/mL]	MIC (Staphylococcus aureus [2]) [µg/mL]	MIC (Staphylococcus aureus [3]) [µg/mL]	MIC (Staphylococcus aureus [4]) [µg/mL]
Cc1nn(-c2ccccc2)c(Oc2ccccc2Cl)c1/C=C1\SC(=S)N([C@H](C(=O)O)C(C)C)C1=O	8 (≈ 15.1 µM)	4 (≈ 7.57 µM)	4 (≈ 7.57 µM)	4 (≈ 7.57 µM)
Cc1nn(-c2ccccc2)c(Oc2cccc(Cl)c2)c1/C=C1\SC(=S)N([C@H](C(=O)O)C(C)C)C1=O	8 (≈ 15.1 µM)	4 (≈ 7.57 µM)	4 (≈ 7.57 µM)	4 (≈ 7.57 µM)
Cc1nn(-c2ccccc2)c(Oc2ccc(Cl)cc2)c1/C=C1\SC(=S)N([C@H](C(=O)O)C(C)C)C1=O	4 (≈ 7.57 µM)	4 (≈ 7.57 µM)	4 (≈ 7.57 µM)	4 (≈ 7.57 µM)
Cc1nn(-c2ccccc2)c(Oc2ccc(F)cc2)c1/C=C1\SC(=S)N([C@H](C(=O)O)C(C)C)C1=O	8 (≈ 15.6 µM)	8 (≈ 15.6 µM)	8 (≈ 15.6 µM)	8 (≈ 15.6 µM)
Cc1nn(-c2ccccc2)c(Oc2ccc(Br)cc2)c1/C=C1\SC(=S)N([C@H](C(=O)O)C(C)C)C1=O	4 (≈ 6.99 µM)	2 (≈ 3.49 µM)	4 (≈ 6.99 µM)	4 (≈ 6.99 µM)
Cc1nn(-c2ccccc2)c(Oc2ccc3ccccc3c2)c1/C=C1\SC(=S)N([C@H](C(=O)O)C(C)C)C1=O	8 (≈ 14.7 µM)	4 (≈ 7.36 µM)	8 (≈ 14.7 µM)	8 (≈ 14.7 µM)
Cc1nn(-c2ccccc2)c(Oc2ccccc2)c1/C=C1\SC(=S)N([C@H](C(=O)O)C(C)C)C1=O	16 (≈ 32.4 µM)	16 (≈ 32.4 µM)	16 (≈ 32.4 µM)	16 (≈ 32.4 µM)
Cc1ccccc1Oc1c(/C=C2\SC(=S)N([C@H](C(=O)O)C(C)C)C2=O)c(C)nn1-c1ccccc1	8 (≈ 15.8 µM)	4 (≈ 7.88 µM)	8 (≈ 15.8 µM)	8 (≈ 15.8 µM)
Cc1cccc(Oc2c(/C=C3\SC(=S)N([C@H](C(=O)O)C(C)C)C3=O)c(C)nn2-c2ccccc2)c1	4 (≈ 7.88 µM)	4 (≈ 7.88 µM)	4 (≈ 7.88 µM)	8 (≈ 15.8 µM)
Cc1ccc(Oc2c(/C=C3\SC(=S)N([C@H](C(=O)O)C(C)C)C3=O)c(C)nn2-c2ccccc2)cc1	4 (≈ 7.88 µM)	4 (≈ 7.88 µM)	4 (≈ 7.88 µM)	4 (≈ 7.88 µM)
Cc1ccc(Oc2c(/C=C3\SC(=S)N([C@H](C(=O)O)C(C)C)C3=O)c(C)nn2-c2ccccc2)c(C)c1	4 (≈ 7.67 µM)	2 (≈ 3.83 µM)	2 (≈ 3.83 µM)	4 (≈ 7.67 µM)
Cc1nn(-c2ccccc2)c(Oc2cccc(C(F)(F)F)c2)c1/C=C1\SC(=S)N([C@H](C(=O)O)C(C)C)C1=O	8 (≈ 14.2 µM)	4 (≈ 7.12 µM)	8 (≈ 14.2 µM)	8 (≈ 14.2 µM)
COc1ccc(Oc2c(/C=C3\SC(=S)N([C@H](C(=O)O)C(C)C)C3=O)c(C)nn2-c2ccccc2)cc1	8 (≈ 15.3 µM)	8 (≈ 15.3 µM)	8 (≈ 15.3 µM)	8 (≈ 15.3 µM)
COc1ccccc1Oc1c(/C=C2\SC(=S)N([C@H](C(=O)O)C(C)C)C2=O)c(C)nn1-c1ccccc1	16 (≈ 30.6 µM)	16 (≈ 30.6 µM)	16 (≈ 30.6 µM)	16 (≈ 30.6 µM)
CCC(C)[C@@H](C(=O)O)N1C(=O)/C(=C/c2c(C)nn(-c3ccccc3)c2Oc2c(Cl)cccc2Cl)SC1=S (some centres not stated)	16 (≈ 27.8 µM)	8 (≈ 13.9 µM)	16 (≈ 27.8 µM)	16 (≈ 27.8 µM)
Cc1nn(-c2ccccc2)c(Oc2ccc(Cl)cc2)c1/C=C1\SC(=S)N(CC(=O)O)C1=O	16 (≈ 32.9 µM)	16 (≈ 32.9 µM)	16 (≈ 32.9 µM)	16 (≈ 32.9 µM)
Cc1nn(-c2ccccc2)c(Oc2ccc(F)cc2)c1/C=C1\SC(=S)N(CC(=O)O)C1=O	> 64	> 64	> 64	> 64
Cc1nn(-c2ccccc2)c(Oc2ccc(Br)cc2)c1/C=C1\SC(=S)N(CC(=O)O)C1=O	16 (≈ 30.2 µM)	8 (≈ 15.1 µM)	8 (≈ 15.1 µM)	8 (≈ 15.1 µM)
Cc1nn(-c2ccccc2)c(Oc2ccc3ccccc3c2)c1/C=C1\SC(=S)N(CC(=O)O)C1=O	8 (≈ 15.9 µM)	8 (≈ 15.9 µM)	8 (≈ 15.9 µM)	8 (≈ 15.9 µM)
Cc1nn(-c2ccccc2)c(Oc2ccccc2)c1/C=C1\SC(=S)N(CC(=O)O)C1=O	> 64	> 64	> 64	> 64
Cc1ccccc1Oc1c(/C=C2\SC(=S)N(CC(=O)O)C2=O)c(C)nn1-c1ccccc1	32 (≈ 68.7 µM)	16 (≈ 34.4 µM)	32 (≈ 68.7 µM)	32 (≈ 68.7 µM)
Cc1cccc(Oc2c(/C=C3\SC(=S)N(CC(=O)O)C3=O)c(C)nn2-c2ccccc2)c1	32 (≈ 68.7 µM)	16 (≈ 34.4 µM)	16 (≈ 34.4 µM)	16 (≈ 34.4 µM)
Cc1ccc(Oc2c(/C=C3\SC(=S)N(CC(=O)O)C3=O)c(C)nn2-c2ccccc2)cc1	32 (≈ 68.7 µM)	32 (≈ 68.7 µM)	32 (≈ 68.7 µM)	32 (≈ 68.7 µM)
Cc1ccc(Oc2c(/C=C3\SC(=S)N(CC(=O)O)C3=O)c(C)nn2-c2ccccc2)c(C)c1	16 (≈ 33.4 µM)	8 (≈ 16.7 µM)	16 (≈ 33.4 µM)	8 (≈ 16.7 µM)

Reference: ChEMBL document CHEMBL2321826, “Synthesis and antibacterial evaluation of rhodanine-based 5-aryloxy pyrazoles against selected methicillin resistant and quinolone-resistant Staphylococcus aureus (MRSA and QRSA)” (Eur J Med Chem, 2013)
